# According to ChEMBL document CHEMBL1148785, “Second generation tetrahydroquinoline-based protein farnesyltransferase inhibitors as antimalarials” (J Med Chem, 2007):
# Experiments:
# Plasmodium falciparum [1] = assay: Antimalarial activity against Plasmodium falciparum 3D7; type: functional; details: Plasmodium falciparum, 3D7; read-out: ED50 (the source's name)
# Procedure, shortened: (§1)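 Asynchronous culture in type A+ erythrocytes at 0.5% parasitemia and 0.5% hematocrit, grown in RPMI-1640 with 20% heat-inactivated human A+ plasma. Compound was serially diluted from a top final 5 µM, with DMSO vehicle as 100% growth. Plates ran 48 h at 37 °C under 5% CO2/5% O2/90% N2, then [3H]-hypoxanthine (0.3 µCi) for 24 h. Filter-harvested counts were corrected for the uninfected-RBC background. ED50 by linear regression; duplicates averaged.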
# Plasmodium falciparum [2] = assay: Antimalarial activity against Plasmodium falciparum K1; type: functional; details: Plasmodium falciparum, K1; read-out: ED50 (the source's name); procedure, shortened: as §1
# Plasmodium falciparum [3] = assay: Inhibition of Plasmodium falciparum protein farnesyltransferase at 50 nM by scintillation proximity assay
# Plasmodium falciparum [4] = assay: Inhibition of Plasmodium falciparum protein farnesyltransferase at 5 nM by scintillation proximity assay
# Plasmodium falciparum [5] = assay: Inhibition of Plasmodium falciparum protein farnesyltransferase at 0.5 nM by scintillation proximity assay
EC50 (Plasmodium falciparum [1]),EC50 (Plasmodium falciparum [2]),inhibition (Plasmodium falciparum [3]),inhibition (Plasmodium falciparum [4]),inhibition (Plasmodium falciparum [5]),Compound
2.4 µM,0.75 µM,98%,81%,18%,Cn1cnc(CN2CC(N(CCNC(=O)OC(C)(C)C)S(=O)(=O)c3cn(C)cn3)Cc3cc(-c4ccccc4)ccc32)c1 (stereo not given)
0.64 µM,0.475 µM,99%,89%,22%,C=C(C)CN(C1Cc2cc(-c3ccccc3)ccc2N(Cc2cn(C)cn2)C1)S(=O)(=O)c1cn(C)cn1 (stereo not given)
4.1 µM,> 5 µM,44%,0%,0%,CCS(=O)(=O)N(CC1CCN(C(=O)OC)CC1)C1Cc2cc(C#N)ccc2N(Cc2cncn2C)C1 (stereo not given)
3.5 µM,> 5 µM,80%,31%,14%,Cn1cnc(S(=O)(=O)NC2Cc3cc(-c4ccccc4)ccc3N(Cc3cncn3C)C2)c1 (stereo not given)
0.43 µM,2.5 µM,91%,50%,11%,Cn1cncc1CN1CC(N(Cc2ccc(F)cc2)S(=O)(=O)c2ccccn2)Cc2cc(C#N)ccc21 (stereo not given)
0.07 µM,0.081 µM,99%,35%,87%,Cn1cncc1CN1CC(N(CC2CCN(C(=O)c3cccs3)CC2)S(=O)(=O)c2ccccn2)Cc2cc(C#N)ccc21 (stereo not given)
0.23 µM,0.4 µM,90%,59%,15%,COC(=O)N(C)CCCCN(C1Cc2cc(C#N)ccc2N(Cc2cncn2C)C1)S(=O)(=O)c1ccccn1 (stereo not given)
0.45 µM,0.38 µM,99%,90%,9%,Cn1cnc(CN2CC(N(Cc3ccccc3)S(=O)(=O)c3cn(C)cn3)Cc3cc(-c4ccccc4)ccc32)c1 (stereo not given)
0.0062 µM,0.0042 µM,100%,100%,86%,Cn1cnc(S(=O)(=O)N(CCc2ccsc2)C2Cc3cc(C#N)ccc3N(Cc3cncn3C)C2)c1 (stereo not given)
0.2 µM,0.65 µM,96%,71%,9%,Cn1cncc1CN1CC(N(CCc2ccc(F)cc2)S(=O)(=O)c2ccccn2)Cc2cc(C#N)ccc21 (stereo not given)
2.6 µM,> 5 µM,34%,9%,0%,CN(C)CCCN(C1Cc2cc(C#N)ccc2N(Cc2cncn2C)C1)S(=O)(=O)c1cn(C)cn1 (stereo not given)
0.051 µM,0.21 µM,98%,82%,19%,Cn1cncc1CN1CC(N(Cc2ocnc2-c2ccccc2)S(=O)(=O)c2ccccn2)Cc2cc(C#N)ccc21 (stereo not given)
0.021 µM,0.0085 µM,100%,86%,26%,Cn1cnc(S(=O)(=O)N(CCc2cccs2)C2Cc3cc(C#N)ccc3N(Cc3cncn3C)C2)c1 (stereo not given)
5 µM,> 5 µM,86%,29%,10%,CCN(C1Cc2cc(-c3ccccc3)ccc2N(Cc2cncn2C)C1)S(=O)(=O)c1cn(C)cn1 (stereo not given)
0.14 µM,0.2 µM,94%,14%,62%,Cn1cncc1CN1CC(N(CC2CCN(C(=O)N3CCCCC3)CC2)S(=O)(=O)c2ccccn2)Cc2cc(C#N)ccc21 (stereo not given)
2.7 µM,> 5 µM,65%,11%,6%,Cn1cncc1CN1CC(N(CCN)S(=O)(=O)c2ccccn2)Cc2cc(C#N)ccc21 (stereo not given)
0.38 µM,0.36 µM,97%,89%,21%,C=C(Br)CN(C1Cc2cc(-c3ccccc3)ccc2N(Cc2cncn2C)C1)S(=O)(=O)c1cn(C)cn1 (stereo not given)
0.26 µM,0.4 µM,95%,80%,24%,COC(=O)N1CCC(CN(C2Cc3cc(C#N)ccc3N(Cc3cncn3C)C2)S(=O)(=O)c2cccc3cccnc23)CC1 (stereo not given)
0.17 µM,0.19 µM,98%,79%,14%,COC(=O)N1CCC(CN(C2Cc3cc(C#N)ccc3N(Cc3cncn3C)C2)S(=O)(=O)c2ccc(OC)cc2)CC1 (stereo not given)
0.13 µM,0.13 µM,97%,91%,55%,Cn1cnc(S(=O)(=O)N(CCc2c[nH]c3ccccc23)C2Cc3cc(C#N)ccc3N(Cc3cncn3C)C2)c1 (stereo not given)
0.62 µM,0.163 µM,100%,98%,46%,COC(=O)c1ccnc(CN(C2Cc3cc(C#N)ccc3N(Cc3cncn3C)C2)S(=O)(=O)c2cn(C)cn2)c1 (stereo not given)

EC50 (Plasmodium falciparum [1]),EC50 (Plasmodium falciparum [2]),inhibition (Plasmodium falciparum [3]),inhibition (Plasmodium falciparum [4]),inhibition (Plasmodium falciparum [5]),Compound
3 µM,3.75 µM,90%,58%,0%,Cn1cnc(S(=O)(=O)N(Cc2cc3nsnc3cc2Cl)C2Cc3cc(C#N)ccc3N(Cc3cncn3C)C2)c1 (stereo not given)
> 5 µM,> 5 µM,11%,10%,5%,Cn1cncc1CN1CC(N(CC(=O)NC(C)(C)C)S(=O)(=O)CCN)Cc2cc(C#N)ccc21 (stereo not given)
0.25 µM,0.6 µM,89%,69%,26%,CCN(CCCCN(C1Cc2cc(C#N)ccc2N(Cc2cncn2C)C1)S(=O)(=O)c1ccccn1)C(=O)OC (stereo not given)
0.6 µM,0.9 µM,96%,94%,66%,COC(=O)c1cccc(CN(C2Cc3cc(C#N)ccc3N(Cc3cncn3C)C2)S(=O)(=O)c2ccccn2)n1 (stereo not given)
1.1 µM,1.8 µM,55%,22%,1%,CCCS(=O)(=O)N(CC1CCN(C(=O)OC)CC1)C1Cc2cc(C#N)ccc2N(Cc2cncn2C)C1 (stereo not given)
0.056 µM,0.065 µM,99%,95%,30%,Cn1cnc(S(=O)(=O)N(Cc2ccc3nonc3c2)C2Cc3cc(C#N)ccc3N(Cc3cncn3C)C2)c1 (stereo not given)
0.035 µM,0.065 µM,99%,31%,91%,Cn1cncc1CN1CC(N(CC2CCN(C(=O)N3CCCC3)CC2)S(=O)(=O)c2ccccn2)Cc2cc(C#N)ccc21 (stereo not given)
0.75 µM,0.69 µM,88%,15%,37%,Cn1cncc1CN1CC(N(CC2CCN(C(=O)CNC(=O)OC(C)(C)C)CC2)S(=O)(=O)c2ccccn2)Cc2cc(C#N)ccc21 (stereo not given)
0.125 µM,0.4 µM,97%,81%,19%,Cn1cnc(S(=O)(=O)N(CC(=O)O)C2Cc3cc(C#N)ccc3N(Cc3cncn3C)C2)c1 (stereo not given)
0.13 µM,0.17 µM,86%,80%,35%,CN(CCCN(C1Cc2cc(C#N)ccc2N(Cc2cncn2C)C1)S(=O)(=O)c1ccccn1)C(=O)OC(C)(C)C (stereo not given)
0.82 µM,2.1 µM,61%,11%,0%,CCS(=O)(=O)N(Cc1ccccc1F)C1Cc2cc(C#N)ccc2N(Cc2cncn2C)C1 (stereo not given)
1.2 µM,3.05 µM,41%,16%,11%,CCCS(=O)(=O)N(Cc1ccccc1F)C1Cc2cc(C#N)ccc2N(Cc2cncn2C)C1 (stereo not given)
0.27 µM,0.45 µM,98%,84%,32%,Cn1cnc(CN2CC(N(Cc3ccc(S(C)(=O)=O)cc3)S(=O)(=O)c3cn(C)cn3)Cc3cc(-c4ccccc4)ccc32)c1 (stereo not given)
2.1 µM,3.5 µM,97%,78%,10%,Cn1cncc1CN1CC(N(Cc2ccc(S(C)(=O)=O)cc2)S(=O)(=O)c2ccc3c(c2)OCCCO3)Cc2cc(C#N)ccc21 (stereo not given)
2.15 µM,1.43 µM,84%,32%,0%,Cn1cncc1CN1CC(N(CCCCON2C(=O)c3ccccc3C2=O)S(=O)(=O)c2ccccn2)Cc2cc(C#N)ccc21 (stereo not given)
0.14 µM,0.1 µM,99%,96%,57%,Cn1cnc(S(=O)(=O)N(CCCCON2C(=O)c3ccccc3C2=O)C2Cc3cc(C#N)ccc3N(Cc3cncn3C)C2)c1 (stereo not given)
0.08 µM,0.093 µM,92%,51%,92%,Cn1cncc1CN1CC(N(CC2CCN(C(=O)c3ccco3)CC2)S(=O)(=O)c2ccccn2)Cc2cc(C#N)ccc21 (stereo not given)
0.04 µM,0.13 µM,97%,96%,90%,Cn1cnc(S(=O)(=O)N(CCCCN2C(=O)c3ccccc3C2=O)C2Cc3cc(C#N)ccc3N(Cc3cncn3C)C2)c1 (stereo not given)
0.275 µM,0.28 µM,96%,7%,67%,Cn1cncc1CN1CC(N(CC2CCN(S(=O)(=O)c3ccccc3)CC2)S(=O)(=O)c2ccccn2)Cc2cc(C#N)ccc21 (stereo not given)
> 5 µM,> 5 µM,15%,0%,0%,COC(=O)N1CCC(CN(C2Cc3cc(C#N)ccc3N(Cc3cncn3C)C2)S(=O)(=O)CS(C)(=O)=O)CC1 (stereo not given)
